Screens deposited in PubChem by The Scripps Research Institute Molecular Screening Center.
NOD2 RIPK2 PPI – NOD2-RIPK2 protein interaction inhibition | AID 624267 | 360,000 tested, 0.38% active | CHO BLA complementation NOD2-RIPK2, CCF4 ratio | inhibition, % at 4.98 µM; in the data active means inhibition above about 21%;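 further: 0% = vehicle only and 100% = reference blocker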
TLR9-MyD88 inh – TLR9-MyD88 interaction inhibition; Q9NR96+Q99836; CHO BLA complementation TLR9-MyD88, CCF4 FRET ratio; inhibition, % at 4.98 µM; 340,000 tested, 0.21% active;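 active means inhibition above the mean over all tested compounds plus 3 SD, cut at about 21% in these data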;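 further: 0% = DMSO only wells and 100% = clavulanate BLA inhibitor control wells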
MC4R antagonist – antagonists of human melanocortin 4 receptor (MC4R) | P32245 | MC4R-expressing cells, MTII-stimulated cAMP, LANCE TR-FRET | inhibition, % at 6.5 µM | 360,000 tested, 0.48% active;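 active means inhibition above its plate's cutoff, the mean of tested wells on that plate plus 3 SD, cut at about 29% in these data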;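 further: 0% = Melanotan II alone and 100% = Melanotan II plus saturating MCL0020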
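Material – human MC4R-expressing U2OS cells · Repeats – no replicates · Detection – TR-FRET with Eu-cAMP and labeled anti-cAMP, 671 nm · Times – compound 30 min, challenge 1 h, detection 1 h · Compound – single nominal compound dose of 6.5 µM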
TLR4-MyD88 BLA – blocks binding of human TLR4 to MyD88 | O00206+Q99836 | HeLa CL3-4 TLR4/MyD88 BLA complementation, FRET ratio | inhibition, % at 8.4 µM | 200,000 tested, 0.18% active | AID 861; in the data active means inhibition above about 25%;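 further: 0% = vehicle and 100% = reference inhibitor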
MC4R ag barr – activates human MC4R beta-arrestin recruitment; U2OS MC4R beta-arrestin complementation, luminescence; percent of melanotan II response, DMSO zero; activation, % at 8.9 µM; P32245; 360,000 tested, 0.98% active;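 active means activation above a per-plate cutoff, the mean activation of sample wells on that plate plus 3 SD, cut at about 8% in these data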
MC4R barr conf – human MC4R beta-arrestin agonism confirmation; shares compounds with MC4R ag barr; activation, % at 8.9 µM; U2OS MC4R beta-arrestin recruitment, luminescence; scaled DMSO 0%, Melanotan II 100%; 2,400 tested, 31% active; AID 602192;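 active means mean activation across replicates above the hit cutoff set in the earlier primary screen, cut at about 8% in these data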
MOR DOR agonist – activates mu-delta opioid heterodimer, MC4R agonist counter-screen; shares compounds with MC4R ag barr; U2OS PathHunter beta-arrestin, beta-gal luminescence; percent of deltorphin B response, DMSO zero; activation, % at 9.2 µM; 2,400 tested, 5.8% active;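 active means mean activation across replicates exceeds the hit threshold derived in the earlier primary screen, cut at about 18% in these data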;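 further: 100% = deltorphin B at 0.9 µM final and 0% = DMSO alone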
* hit, by the source's call; . = no result shown. The list is not random: actives were taken first. Their share in the collection is about 1.8%.

SMILES	NOD2 RIPK2 PPI	TLR9-MyD88 inh	MC4R antagonist	TLR4-MyD88 BLA	MC4R ag barr	MC4R barr conf	MOR DOR agonist
O=C(CCCN1C(=O)/C(=C/c2ccccc2Cl)SC1=S)NNC(=O)c1cccnc1	10	-3	-5	.	-3	.	.
Cc1cc(-c2nnc(SCC(=O)NC3CC3)n2C(C)C)cs1	1	-10	2	.	-3	.	.
N#C/C(=C\c1cn(Cc2ccccc2)c2ccccc12)C(=O)NCc1ccco1	-2	-5	7	2	17*	1	3
CC(=O)Nc1nnc(SCc2cc(=O)c(OC(=O)c3ccccc3)co2)s1	-10	10	12	13	-1	.	.
COc1ccccc1C(=O)NNC(=O)CCCN1C(=O)/C(=C/c2cccs2)SC1=S	-7	-5	0	-7	23*	7	4
CCC(O)(CC)C(=O)NN(C(=O)CCl)c1ccccc1	5	7	3	-10	-1	.	.
CN(C)CCCN(C(=O)c1cc2cc([N+](=O)[O-])ccc2s1)c1nc2cc3c(cc2s1)OCCO3	0	-1	-5	.	35*	25*	17
O=C(CCN1C(=O)/C(=C\c2ccccc2)SC1=S)NNC(=O)c1ccccc1O	11	-12	-2	.	10*	3	3
Cc1ccc(-c2nnn(CC(=O)N(CC(=O)NC3CCCC3)c3ccc(F)c(Cl)c3)n2)o1	5	0	6	5	10*	1	5
Fc1cc(Br)ccc1Nc1nc2ccccc2n2nnnc12	-1	-2	-1	9	14*	9.6*	5
CCOc1cc(NC(=O)c2cccs2)c(OCC)cc1NC(=O)c1ccco1	5	9	6	21	12*	17*	6
CCN(C(=O)Cc1c(C(=O)O)n(C)c2ccccc12)c1cccc(C)c1	-7	-4	0	.	0	.	.
COc1cc(/C=N/NC(=O)c2ccccc2O)ccc1OC(=O)CC1SC(=O)NC1=O (centres undefined)	0	-3	-4	.	3	.	.
COc1cc(/C=C/C(=O)OCC(=O)N2CCCc3ccccc32)ccc1O	7	-14	3	.	-1	.	.
Cc1ccc(C(=O)N/C(N)=N/c2nc3ccccc3o2)cc1	-10	-13	-4	-1	16*	4	2
Cc1ccc(C2=NN3C(C2)c2ccccc2OC32C(=O)Nc3ccccc32)cc1 (centres undefined)	-9	8	5	-13	10*	9.1*	20*
COc1ccc(-c2cnc3c(NC(C)=O)cc(-c4ccsc4)cn23)cc1OC	-7	.	5	.	11*	15*	4
O=[N+]([O-])c1ccc(/C=C/c2ccc3cccc([N+](=O)[O-])c3n2)cc1	3	-3	4	-3	10*	4	7
Cc1ccc(-c2nnn(CC(=O)N(CC(=O)NC3CCCCC3)c3ccc(F)c(Cl)c3)n2)o1	-5	-10	0	6	5	.	.
Cc1nnc(N2CCCC(C(=O)NCc3cccc(F)c3)C2)c2nn(-c3ccccc3)c(C)c12 (centres undefined)	5	0	7	.	-1	.	.
Cc1ccc(-n2nnc3c(SCC(=O)NCc4ccco4)ncnc32)cc1	-5	-1	4	-2	13*	1	5
N#C/C(=C\c1cn(Cc2cccc(F)c2)c2ccccc12)C(=O)NCc1ccco1	-10	7	-1	6	31*	6	2
S=c1[nH]nc(COc2ccccc2)n1/N=C/c1ccccc1Cl	-3	3	26	.	4	.	.
Cc1ccc(-c2nn(-c3ccccc3)cc2/C=C2\SC(=S)N(CC(=O)O)C2=O)cc1	4	4	-3	.	2	.	.
Cc1cc(C)c2c(N)c(C(=O)Nc3ccccc3Br)sc2n1	-2	5	-1	.	10.0*	0	5
COc1cc(/C=N/NC(=O)c2sc3nc(C)cc(C)c3c2N)ccc1O	-2	.	1	.	16*	1	3
FC(F)(F)c1cccc(NC(=S)NC(c2ccccc2)c2ccccc2)c1	-14	5	10	16	10*	6	10
